In ChEMBL document CHEMBL5375965, “Discovery of New Broad-Spectrum Anti-Infectives for Eukaryotic Pathogens Using Bioorganometallic Chemistry” (J Med Chem, 2023):
pIC50: −log10 of the molar value. Activity calls are given as the source filed them. The rule behind the calls is not given here.

What was measured:
[1] = system: Trichuris muris; assay: Antinematodal activity against Trichuris muris assessed as inhibition of worm motility at day 1 by worminator analysis; type: functional
Procedure, shortened: (§1)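 Two adult worms per well in RPMI-1640 (25 mM HEPES, 2.0 g/L NaHCO₃, 5% heat-inactivated FBS, 1X antibiotic/antimycotic), 4 replicate wells, 6 days at 37°C, 5% CO₂. Motility recorded 60 s per plate as pixels displaced/s on days 0, 1, 2, 3 and 6. Inhibition = (1 − treated MMU/mean 1% DMSO control MMU) × 100, floored at zero. IC₅₀ from 3- and 6-point dilutions.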

[2] = system: Trichuris muris; assay: Downregulation of Hippo gene expression in Trichuris muris at 100 uM incubated for 2 to 3 hrs; type: functional; conditions: time 2-3 hrs
Procedure, shortened: (§2)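 Adult female worms exposed in vitro to compound or 1% DMSO vehicle, then frozen at −80°C. RNA-seq reads aligned to the T. muris genome (PRJEB126, WBPS16) with STAR and counted per gene with featureCounts. Expression expressed as FPKM. Fold changes and significance relative to DMSO controls calculated with DESeq2.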

[3] = system: Trichuris muris; assay: Antinematodal activity against Trichuris muris assessed as inhibition of worm motility at day 5 by worminator analysis; type: functional; conditions: time 5 day
[4] = system: Trichuris muris; assay: Downregulation of fatty acid synthase expression in Trichuris muris at 100 uM incubated for 2 to 3 hrs; type: functional; conditions: time 2-3 hrs; procedure, shortened: as §2
[5] = system: Brugia pahangi; assay: Antinematodal activity against Brugia pahangi infected in mongolian jirds assessed as tissue damage in reproductive tracts pre-infected for 5 months followed by compound addition at 10 mg/kg, po administered twice daily for 5 days; type: functional, organism-based; conditions: time 5.0 day
Procedure, shortened: (§3)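 Male jirds (5–7 weeks, 50–60 g) infected ip with 200 L3. At 5 months, dosed orally in 5% glucose; vehicle received 5% glucose. Necropsy 5 days after last dose. Adult females fixed in 2.5% glutaraldehyde/2% paraformaldehyde in 0.1 M cacodylate, Spurr-embedded, ultrathin sections contrasted with uranyl substitute and lead citrate, imaged by TEM.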

[6] = system: Brugia pahangi; assay: Antinematodal activity against Brugia pahangi assessed as inhibition of worm motility at day 3 by worminator analysis; type: functional; conditions: time 3 day
Procedure, shortened: as §1, with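 “Single” for “Two”, “female worm” for “worms”, “plate” for “plate as pixels displaced/s”, “6 as pixels displaced/s.” for “6.”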

[7] = system: Saccharomyces cerevisiae; assay: Antifungal activity against Saccharomyces cerevisiae harboring heterozygous RPC19 deletion mutant assessed as sensitivity by measuring ratio of control intensity to treatment intensity by chemogenomic screening analysis relative to control; type: functional
[8] = system: Brugia pahangi; assay: Antinematodal activity against Brugia pahangi infected in mongolian jirds assessed as reduction in reproductive output at 10 mg/kg, po administered twice daily for 5 days; type: functional, organism-based; conditions: time 5.0 day
Procedure, shortened: (§4)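 Male jirds (5–7 weeks, 50–60 g) infected ip with 200 L3. Oral dosing in 5% glucose started 5 months post-infection; vehicle received 5% glucose. Necropsy 5 days after last dose (6 animals/treated group, 9 vehicle). Worms recovered and counted. Ex vivo MF release compared by Kruskal–Wallis/Dunn. Embryograms were scored blinded by hemocytometer, ≥200 stages per female, 6–9 females/group, and analysed by two-way ANOVA/Dunnett versus vehicle.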

[9] = system: Brugia pahangi; assay: Antinematodal activity against Brugia pahangi infected in mongolian jirds assessed as increase in number of deformed eggs at 10 mg/kg, po administered twice daily for 5 days; type: functional, organism-based; conditions: time 5.0 day; procedure, shortened: as §4
[10] = system: Brugia pahangi; assay: Antinematodal activity against Brugia pahangi by worminator analysis; type: functional, organism-based
Procedure, shortened: as §1, with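 “Single” for “Two”, “female worm” for “worms”, “plate” for “plate as pixels displaced/s”, “6 as pixels displaced/s.” for “6.”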

[11] = system: Saccharomyces cerevisiae; assay: Antifungal activity against Saccharomyces cerevisiae harboring heterozygous PMP1 deletion mutant assessed as sensitivity by measuring ratio of control intensity to treatment intensity by chemogenomic screening analysis relative to control; type: functional
[12] = system: Trichuris muris; assay: Antinematodal activity against Trichuris muris assessed as inhibition of worm motility at day 2 by worminator analysis; type: functional; conditions: time 2 day; procedure, shortened: as §1
[13] = system: Trichuris muris; assay: Downregulation of mTOR gene expression in Trichuris muris at 100 uM incubated for 2 to 3 hrs; type: functional; conditions: time 2-3 hrs; procedure, shortened: as §2
[14] = system: Trichuris muris; assay: Antinematodal activity against Trichuris muris assessed as inhibition of worm motility at day 6 by worminator analysis; type: functional; conditions: time 6 day; procedure, shortened: as §1
[15] = system: Brugia pahangi; assay: Antinematodal activity against Brugia pahangi infected in mongolian jirds assessed as reduction in worm fecundity at 10 mg/kg, po administered twice daily for 5 days; type: functional, organism-based; conditions: time 5.0 day; procedure, shortened: as §4
[16] = system: Brugia pahangi; assay: Antinematodal activity against Brugia pahangi infected in mongolian jirds assessed as reduction in number of microfilarial release at 10 mg/kg, po administered twice daily for 5 days; type: functional, organism-based; conditions: time 5.0 day; procedure, shortened: as §4
[17] = system: Trichuris muris; assay: Downregulation of Wnt gene expression in Trichuris muris at 100 uM incubated for 2 to 3 hrs; type: functional; conditions: time 2-3 hrs; procedure, shortened: as §2
[18] = system: Brugia pahangi; assay: Antinematodal activity against Brugia pahangi infected in mongolian jirds assessed as deformed embryos with globular material pre-infected for 5 months followed by compound addition at 10 mg/kg, po administered twice daily for 5 days; type: functional, organism-based; conditions: time 5.0 day; procedure, shortened: as §3
[19] = system: Brugia pahangi; assay: Antinematodal activity against Brugia pahangi assessed as inhibition of worm motility measured immediately by worminator analysis; type: functional
Procedure, shortened: as §1, with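 “Single” for “Two”, “female worm” for “worms”, “plate” for “plate as pixels displaced/s”, “6 as pixels displaced/s.” for “6.”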

[20] = system: Brugia pahangi; assay: Antinematodal activity against Brugia pahangi infected in mongolian jirds assessed as embryos with mature lysosomes pre-infected for 5 months followed by compound addition at 10 mg/kg, po administered twice daily for 5 days; type: functional, organism-based; conditions: time 5.0 day; procedure, shortened: as §3
[21] = system: Brugia pahangi; assay: Antinematodal activity against Brugia pahangi infected in mongolian jirds assessed as reduction in number of eggs at 10 mg/kg, po administered twice daily for 5 days; type: functional, organism-based; conditions: time 5.0 day; procedure, shortened: as §4
[22] = system: Saccharomyces cerevisiae; assay: Antifungal activity against Saccharomyces cerevisiae harboring heterozygous RSC9 deletion mutant assessed as sensitivity by measuring ratio of control intensity to treatment intensity by chemogenomic screening analysis relative to control; type: functional
[23] = system: Brugia pahangi; assay: Antinematodal activity against Brugia pahangi assessed as inhibition of worm motility at day 1 by worminator analysis; type: functional; conditions: time 1 day
Procedure, shortened: as §1, with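 “Single” for “Two”, “female worm” for “worms”, “plate” for “plate as pixels displaced/s”, “6 as pixels displaced/s.” for “6.”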

[24] = system: Saccharomyces cerevisiae; assay: Antifungal activity against Saccharomyces cerevisiae harboring heterozygous PMC1 deletion mutant assessed as sensitivity by measuring ratio of control intensity to treatment intensity by chemogenomic screening analysis relative to control; type: functional
[25] = system: Trichuris muris; assay: Downregulation of mitochondrial acyl carrier reductase expression in Trichuris muris at 100 uM incubated for 2 to 3 hrs; type: functional; conditions: time 2-3 hrs; procedure, shortened: as §2
[26] = system: Brugia pahangi; assay: Antinematodal activity against Brugia pahangi infected in mongolian jirds assessed as reduction in worm burden at 10 mg/kg, po administered twice daily for 5 days; type: functional, organism-based; conditions: time 5.0 day; procedure, shortened: as §4
[27] = system: Brugia pahangi; assay: Antinematodal activity against Brugia pahangi infected in mongolian jirds assessed as deformed embryos with punctate pre-infected for 5 months followed by compound addition at 10 mg/kg, po administered twice daily for 5 days; type: functional, organism-based; conditions: time 5.0 day; procedure, shortened: as §3
[28] = system: Brugia pahangi; assay: Antinematodal activity against Brugia pahangi assessed as inhibition of worm motility at day 6 by worminator analysis; type: functional; conditions: time 6 day
Procedure, shortened: as §1, with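 “Single” for “Two”, “female worm” for “worms”, “plate” for “plate as pixels displaced/s”, “6 as pixels displaced/s.” for “6.”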

[29] = system: Brugia pahangi; assay: Antinematodal activity against Brugia pahangi assessed as inhibition of worm motility at day 2 by worminator analysis; type: functional; conditions: time 2 day
Procedure, shortened: as §1, with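 “Single” for “Two”, “female worm” for “worms”, “plate” for “plate as pixels displaced/s”, “6 as pixels displaced/s.” for “6.”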

[30] = system: Trichuris muris; assay: Downregulation of acyl-CoA synthetase expression in Trichuris muris at 100 uM incubated for 2 to 3 hrs; type: functional; conditions: time 2-3 hrs; procedure, shortened: as §2
[31] = system: Brugia pahangi; assay: Antinematodal activity against Brugia pahangi infected in mongolian jirds assessed as deformed embryos with vacuolated spaces pre-infected for 5 months followed by compound addition at 10 mg/kg, po administered twice daily for 5 days; type: functional, organism-based; conditions: time 5.0 day; procedure, shortened: as §3
[32] = system: Trichuris muris; assay: Antinematodal activity against Trichuris muris by worminator analysis; type: functional, organism-based; procedure, shortened: as §1
[33] = system: Trichuris muris; assay: Downregulation of AMPK gene expression in Trichuris muris at 100 uM incubated for 2 to 3 hrs; type: functional; conditions: time 2-3 hrs; procedure, shortened: as §2
[34] = system: Trichuris muris; assay: Antinematodal activity against Trichuris muris assessed as inhibition of worm motility measured immediately by worminator analysis; type: functional; procedure, shortened: as §1
[35] = system: Saccharomyces cerevisiae; assay: Antifungal activity against Saccharomyces cerevisiae harboring heterozygous YGR115C deletion mutant assessed as sensitivity by measuring ratio of control intensity to treatment intensity by chemogenomic screening analysis relative to control; type: functional
[36] = system: Brugia pahangi; assay: Antinematodal activity against Brugia pahangi infected in mongolian jirds assessed as embryos with autophagolysosomes pre-infected for 5 months followed by compound addition at 10 mg/kg, po administered twice daily for 5 days; type: functional, organism-based; conditions: time 5.0 day; procedure, shortened: as §3
[37] = system: Candida albicans; assay: Antifungal activity against Candida albicans CAAL28 infected in BALB/c mouse candidiasis model assessed as animal survival pre-infected for 1 hr followed by compound addition at 10 mg/kg administered once daily for 3 days and measured on day 4 (reference value: 25%); type: functional; conditions: time 4 day
[38] = system: Candida albicans; assay: Antifungal activity against Candida albicans CAAL28 infected in BALB/c mouse candidiasis model administered once daily for 3 days; type: functional, organism-based; conditions: CAAL28, 72 h

SMILES: CC(C1C2CC3CC(C2)CC1C3)N(C)CC(O)(Cn1cncn1)c1ccc(F)cc1F.Cl (stereo not drawn)
- inhibition (INH) [1]: 32%
- Activity [2]: Active
- inhibition (INH) [3]: 98%
- Activity [4]: Active
- Activity [5]: Active
- inhibition (INH) [6]: 99%
- log2(ratio) [7]: -4.18
- Activity [8]: Active
- Activity [9]: Active
- pIC50 [10]: 5.66
- log2(ratio) [11]: -6.54
- inhibition (INH) [12]: 42%
- Activity [13]: Active
- inhibition (INH) [14]: 93%
- Activity [15]: Active
- Activity [16]: Active
- Activity [17]: Active
- Activity [18]: Active
- inhibition (INH) [19]: 100%
- Activity [20]: Active
- Activity [21]: Active
- log2(ratio) [22]: -6.48
- inhibition (INH) [23]: 100%
- log2(ratio) [24]: -4.67
- Activity [25]: Active
- Activity [26]: Active
- Activity [27]: Active
- inhibition (INH) [28]: 100%
- inhibition (INH) [29]: 100%
- Activity [30]: Active
- Activity [31]: Active
- pIC50 [32]: 4.69
- Activity [33]: Active
- inhibition (INH) [34]: 10%
- log2(ratio) [35]: -4.65
- Activity [36]: Active

SMILES: OC(Cn1cncn1)(Cn1cncn1)c1ccc(F)cc1F [FLUCONAZOLE]
- inhibition (INH) [1]: 6%
- inhibition (INH) [3]: 20%
- inhibition (INH) [6]: 11%
- inhibition (INH) [12]: 21%
- inhibition (INH) [14]: 13%
- Activity [37]: >50%
- inhibition (INH) [19]: 10%
- inhibition (INH) [23]: 15%
- inhibition (INH) [28]: 4%
- inhibition (INH) [29]: 7%
- inhibition (INH) [34]: 6%
- pIC50 [38]: < 4.00
